Data as given in article PMC12746516 (Clinical Pharmacology and Therapeutics, 2025).

How the values were obtained:
HepG2 cells [1] = assay: Oxidative stress assay; format: cell-based; conditions: HepG2, 24-hour incubation; for concentrations with significant increases in ROS: DHE fluorescence vs 0.2% DMSO
In short: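 Intracellular ROS were read by dihydroethidium fluorescence and expressed as fold change versus 0.2% DMSO vehicle, with troglitazone as positive control. Nominal concentrations covered each compound's predicted plasma and liver Cmax (PBPK). Reported values come from the 24-hour exposure; a 1-hour exposure was also run. Plotted with standard deviation; significance by Kruskal–Wallis test.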

HepG2 cells [2] = assay: Cellular respiration assay; format: cell-based; conditions: HepG2, 1-hour incubation; for decrease in OCR within predicted physiological range (in words): plasma Cmax to liver Cmax
In short: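 HepG2 cells incubated 1 h with test compound (parent compounds or metabolites), then run on a Seahorse XFe96 per the Mito Stress Test Kit protocol. Baseline oxygen consumption rate is expressed as fold change versus 0.2% DMSO vehicle. The physiological range spans predicted plasma Cmax to predicted liver Cmax, from a PBPK model using the liver:blood Kp.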

human BSEP = human BSEP (Homo sapiens, UniProt O95342); assay: BSEP inhibition, taurocholate uptake in HEK293 human BSEP vesicles; format: biochemical
liver GSH = conditions: mice, intravenous, after a toxic dose of acetaminophen; cited from earlier work
GSH in the liver = conditions: rats, intravenous administration; cited from earlier work

Sequence of human BSEP (O95342 whole entry): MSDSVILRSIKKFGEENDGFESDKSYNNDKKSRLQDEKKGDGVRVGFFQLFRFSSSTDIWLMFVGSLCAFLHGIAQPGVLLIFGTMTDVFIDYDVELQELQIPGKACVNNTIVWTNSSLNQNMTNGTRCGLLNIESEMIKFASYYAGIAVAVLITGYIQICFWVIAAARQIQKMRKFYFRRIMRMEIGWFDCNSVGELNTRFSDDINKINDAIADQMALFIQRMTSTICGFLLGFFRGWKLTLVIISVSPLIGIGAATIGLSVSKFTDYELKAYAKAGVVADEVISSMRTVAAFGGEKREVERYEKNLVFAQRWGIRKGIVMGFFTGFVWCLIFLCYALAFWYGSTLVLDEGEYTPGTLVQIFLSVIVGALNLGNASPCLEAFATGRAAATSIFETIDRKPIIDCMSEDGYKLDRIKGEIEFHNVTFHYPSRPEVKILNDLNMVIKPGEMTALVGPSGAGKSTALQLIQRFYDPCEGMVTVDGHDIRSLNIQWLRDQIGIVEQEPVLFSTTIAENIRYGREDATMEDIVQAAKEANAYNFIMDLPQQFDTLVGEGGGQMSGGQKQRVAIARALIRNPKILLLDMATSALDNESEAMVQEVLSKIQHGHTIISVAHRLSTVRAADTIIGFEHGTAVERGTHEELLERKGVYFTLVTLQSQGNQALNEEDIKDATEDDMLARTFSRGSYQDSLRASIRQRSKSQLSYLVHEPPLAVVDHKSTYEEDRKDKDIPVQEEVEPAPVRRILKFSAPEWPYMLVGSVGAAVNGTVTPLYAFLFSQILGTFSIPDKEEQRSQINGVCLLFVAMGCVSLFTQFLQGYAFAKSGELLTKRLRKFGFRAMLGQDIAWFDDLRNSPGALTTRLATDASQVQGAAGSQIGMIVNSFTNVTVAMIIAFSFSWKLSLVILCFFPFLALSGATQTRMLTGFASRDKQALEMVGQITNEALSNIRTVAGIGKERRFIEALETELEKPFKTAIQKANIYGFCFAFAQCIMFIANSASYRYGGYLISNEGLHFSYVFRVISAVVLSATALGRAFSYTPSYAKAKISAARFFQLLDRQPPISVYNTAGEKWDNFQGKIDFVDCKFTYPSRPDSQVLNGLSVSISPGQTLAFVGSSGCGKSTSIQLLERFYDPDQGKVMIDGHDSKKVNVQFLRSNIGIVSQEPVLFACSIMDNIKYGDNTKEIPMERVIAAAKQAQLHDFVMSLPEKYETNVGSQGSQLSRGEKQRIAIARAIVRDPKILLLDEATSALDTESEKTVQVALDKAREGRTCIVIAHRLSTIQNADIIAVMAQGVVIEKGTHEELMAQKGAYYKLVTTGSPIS

| Compound | magnitude of ROS increase compared with another compound (in words) (HepG2 cells [1]) | decrease in OCR at 10 μM (HepG2 cells [2]) | concentrations with significant increases in ROS (HepG2 cells [1]) | decrease in OCR within predicted physiological range (in words) (HepG2 cells [2]) | IC50 (human BSEP) | also measured |
| --- | --- | --- | --- | --- | --- | --- |
| [2H]C([2H])([2H])C(c1cc(C(C)(C)C)c(NC(=O)c2c[nH]c3ccccc3c2=O)cc1O)(C([2H])([2H])[2H])C([2H])([2H])[2H] [Deutivacaftor, deutivacaftor] | nearly identical levels of ROS increases at the same concentrations as ivacaftor | ~ 50% | – | – | – | – |
| Cc1nn(C)cc1S(=O)(=O)NC(=O)c1ccc(-n2ccc(OCC(C)(C)C(F)(F)F)n2)nc1N1C[C@@H](C)CC1(C)C [Elexacaftor, elexacaftor] | – | – | 40 µM | induced a decrease in OCR | 37.1 µM | – |
| CC(C)(C)c1cc(C(C)(C)C)c(NC(=O)c2c[nH]c3ccccc3c2=O)cc1O [Ivacaftor, ivacaftor] | matched or surpassed that of the positive control, troglitazone | ~ 50% | – | induced the most prominent decrease in OCR | > 100 µM | – |
| CC(C)(C)c1cc(C(C)(C)CO)c(O)cc1NC(=O)c1c[nH]c2ccccc2c1=O [M1 ivacaftor] | – | – | 100 µM | did not induce any notable decrease | – | – |
| CC(=O)N[C@@H](CS)C(=O)O [NAC, n‐acetyl cysteine] | – | – | – | – | – | recovery of liver GSH compared with untreated values (liver GSH): 75%; recovery of mitochondrial GSH compared with untreated values (liver GSH): 45%; increase in levels of GSH in the liver (GSH in the liver): 50% |
| CC(C)(CO)c1cc2cc(NC(=O)C3(c4ccc5c(c4)OC(F)(F)O5)CC3)c(F)cc2n1C[C@@H](O)CO [Tezacaftor, tezacaftor] | – | – | – | did not induce a notable decrease in OCR | > 100 µM | – |
